Data as given in the RNAGym collection of RNA variant scans (doi:10.1002/anie.201605470).

B1: Osa-1-4 twister ribozyme (parent)
chain: CCGCCUAACACUGCCAAUGCCGGUCCCAAGCCCGGAUAAAAGUGGAGGGGGCGG

Variants of: B1
Test: self-cleavage, relative activity (ratio to wild type); higher = more cleavage; co-transcriptional
Summary of the method: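 For each read, cleavage status was taken from whether upstream sequence was present. The reads came from an Oryza sativa twister ribozyme of 54 nucleotides, whose DNA template was synthesised with 97 % wild-type base and 1 % of each other base at the 48 positions downstream of the cleavage site. The template was transcribed in vitro at 37 °C for 2 h with co-transcriptional self-cleavage, and the RNA was reverse-transcribed using a template-switching oligonucleotide, PCR-amplified and deep-sequenced. Relative activity is the fraction cleaved normalised to wild type.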

In order of rising self-cleavage:
1. A36C G30A  0.02
2. A36C G23C  0.03
3. A36C G30U  0.03
4. A36G G13U  0.03
5. A36G G13C  0.03
6. A36U C31A  0.03
7. A36C U24G  0.03
8. A36C C26A  0.03
9. A36U G30A  0.03
10. A36U G13C  0.03
11. A36U G13U  0.03
12. A36G U24G  0.04
13. A36C G45C  0.04
14. A36C G48U  0.04
15. A36U A7C  0.04
16. A36G C31A  0.04
17. A36U G30U  0.04
18. A36C C33G  0.04
19. A36C G23U  0.05
20. A36G G30U  0.05
21. A36G G30A  0.05
22. A36G G30C  0.05
23. A36C G30C  0.05
24. A36C G45U  0.05
25. A36C G48C  0.05
26. A36C G48A  0.05
27. A36G A7C  0.05
28. A36C C32A  0.06
29. A36C C32G  0.06
30. A36C G53C  0.06
31. A36C C14G  0.06
32. A36C C14A  0.06
33. A36C U24A  0.06
34. A36C C26G  0.06
35. A36U G30C  0.06
36. A36G C26A  0.06
37. A36C C33A  0.06
38. A36C G45A  0.07
39. A36C C32U  0.07
40. A36U C31G  0.07
41. A36U A7U  0.07
42. A36C U24C  0.07
43. A36U A46U  0.08
44. A36U A46C  0.08
45. A36U C33G  0.08
46. A36C C9A  0.08
47. A36G A46C  0.08
48. A36U A46G  0.09
49. A36C G23A  0.09
50. A36C C20G  0.09
51. A36C C14U  0.09
52. A36G C32A  0.09
53. A36U C25G  0.1
54. A36G C21G  0.1
55. A36G A40C  0.1
56. A36G A8C  0.1
57. A36U C21G  0.1
58. A36G A7U  0.1
59. A36G A46U  0.1
60. A36C U43G  0.11
61. A36C C9G  0.11
62. A36G A46G  0.11
63. A36U C25A  0.12
64. A36U G42U  0.12
65. A36G C20G  0.12
66. A36U C32G  0.12
67. A36C C26U  0.12
68. A36G G53C  0.13
69. A36C G53U  0.13
70. A36C U43C  0.13
71. A36U C32A  0.13
72. A36G C26G  0.13
73. A36C C33U  0.13
74. A36U G13A  0.14
75. A36C U43A  0.15
76. A36U C32U  0.15
77. A36G C32G  0.16
78. A36G C31G  0.16
79. A36G C32U  0.17
80. A36C G54C  0.19
81. A36C G53A  0.19
82. A36G G47C  0.2
83. A36C C9U  0.21
84. A36G G13A  0.24
85. A36U C33A  0.24
86. A36C G54A  0.27
87. A36U G42C  0.28
88. A36C C52A  0.37
89. A36U A7G  0.38
90. A36G U24C  0.44
91. A36G G47U  0.47
92. A36U G19A  0.48
93. A36G A7G  0.5
94. A36C C52G  0.51
95. A36G U24A  0.52
96. A36G A8U  0.53
97. A36G G47A  0.54
98. A36C U18A  0.55
99. A36C G54U  0.55
100. A36C G19C  0.56
101. A36G G53U  0.61
102. A36G U43G  0.64
103. A36G C21A  0.64
104. A36G A8G  0.66
105. A36C U18C  0.67
106. A36U G19C  0.67
107. A36G C11G  0.73
108. A36G U43C  0.74
109. A36C G35C  0.75
110. A36C G19A  0.76
111. A36C C20A  0.81
112. A36U G35C  0.82
113. A36C C52U  0.82
114. A36C G19U  0.82
115. A36U G42A  0.85
116. A36G C11A  0.85
117. A36C U18G  0.87
118. A36G C20A  0.87
119. A36C C20U  0.88
120. A36U C33U  0.89
121. A36G A41G  0.89
122. A36G G35U  0.91
123. A36U A39U  0.91
124. A36U C21A  0.91
125. A36U G35A  0.92
126. A36G U43A  0.92
127. A36U C25U  0.92
128. A36G G35A  0.92
129. A36U G19U  0.93
130. A36G G35C  0.93
131. A36G C11U  0.93
132. A36C G35A  0.94
133. A36G G53A  0.95
134. A36G A40G  0.95
135. A36U C31U  0.95
136. A36C G35U  0.95
137. A36U G44U  0.96
138. A36G A40U  0.96
139. A36U G44A  0.97
140. A36G A39U  0.97
141. A36G A41C  0.97
142. A36G G44C  0.97
143. A36G G44U  0.97
144. A36G G54U  0.98
145. A36U A39G  0.98
146. A36G C26U  0.98
147. A36G C20U  0.99
148. A36G A41U  0.99
149. A36U A39C  0.99
150. A36G A39G  1.01
151. A36G C52A  1.01
152. A36G G54C  1.01
153. A36G C31U  1.01
154. A36G G44A  1.01
155. A36G C52U  1.02
156. A36G C21U  1.02
157. A36U G44C  1.03
158. A36G  1.03
159. A36U  1.03
160. A36U G35U  1.04
161. A36G C52G  1.04
162. A36U C52A  1.04
163. A36G G54A  1.04
164. A36U C21U  1.04
165. A36G A39C  1.05
166. A36U C52G  1.06
167. A36U C52U  1.06
